Efflux pump inh: blocks antifungal efflux pumps in multiplex yeast assay | S. cerevisiae Candida pump triplex, Nile Red efflux | inhibition, % at 10 µM | hit rate 0.44% among 330,000 | AID 485275;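 active = plate passing quality check with inhibition over a set limit, or well fluorescence over plate mean plus 4 SD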;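 also: Nile Red retained in pooled yeast measured as flow cytometry median fluorescence; 0% = buffer negative control and 100% = Enniatin B positive control; higher means more Nile Red kept so more efflux inhibition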
MC4R ag barr: human MC4R agonism via beta-arrestin; P32245; U2OS MC4R beta-arrestin complementation, luminescence; percent of melanotan II response, DMSO zero; activation, % at 8.9 µM; hit rate 0.98% among 360,000;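 active = activation above a per-plate cutoff, the mean activation of sample wells on that plate plus 3 SD, cut at about 8% in these data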
Target sequence (P32245 whole entry, looked up): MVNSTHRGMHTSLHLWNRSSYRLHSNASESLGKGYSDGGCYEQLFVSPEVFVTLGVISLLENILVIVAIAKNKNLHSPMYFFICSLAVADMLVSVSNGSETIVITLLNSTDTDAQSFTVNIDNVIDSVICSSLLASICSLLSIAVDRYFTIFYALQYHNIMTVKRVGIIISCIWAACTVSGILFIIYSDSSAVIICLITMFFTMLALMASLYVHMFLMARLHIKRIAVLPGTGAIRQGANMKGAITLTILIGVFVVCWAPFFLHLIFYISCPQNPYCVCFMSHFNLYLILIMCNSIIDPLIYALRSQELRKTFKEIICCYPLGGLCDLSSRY
TAG inh: reduces triacylglycerol accumulation in H9c2 cells; Nile Red lipid (TAG) fluorescence; cells loaded with 200 µM oleic acid; inhibition, % at 12.5 µM; hit rate 0.66% among 230,000; AID 651582;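 active = pattern-corrected inhibition of lipid staining of at least 50% with the nuclear-stain viability signal not falling by more than 50%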;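 also: 0% = DMSO wells and 100% = triacsin C control wells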
Calb FLC: C. albicans growth modulation with fluconazole; C. albicans CaCi-2 (fluconazole-resistant clinical isolate) + fluconazole, Alamar Blue growth, 48 h; growth inhibition, % (test concentration not listed); hit rate 0.57% among 300,000;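 active = growth inhibition above about 58% in most replicates, limit read from the data, passing the limit was not always enough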;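 also: all wells also contain fluconazole at 8 µg/ml as a sub-toxic cotreatment; 0% = median of DMSO wells and 100% = median of geldanamycin control wells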
MC4R antagonist: antagonists of human melanocortin 4 receptor (MC4R). MC4R-expressing cells, MTII-stimulated cAMP, LANCE TR-FRET. inhibition, % at 6.5 µM. hit rate 0.48% among 360,000;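 active = inhibition above its plate's cutoff, the mean of tested wells on that plate plus 3 SD, cut at about 29% in these data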;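 also: 0% = Melanotan II alone and 100% = Melanotan II plus saturating MCL0020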
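System: U2OS-MC4R stable cell line; Technique: Eu-cAMP/anti-cAMP TR-FRET, emission 671 nm; Repeats: single well per compound; Also added: Melanotan II; Dosing: one concentration, 6.5 µM nominal; Schedule: 30-min compound, 1-h challenge, 1-h detection, room temperature.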
GalR3 antagonist: blocks the human galanin receptor 3; hit rate 0.44% among 360,000; O60755; HEK293 GalR3-CNG cAMP membrane potential fluorescence; galR3 body fused to GalR1 C-terminus; inhibition, % at 3 µM; AID 651719;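 active = inhibition above the screen-wide average plus 3 SD, cut at about 13% in these data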;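 also: forskolin and galanin both at EC90 stimulate the cells; cAMP rise reported by CNG channel membrane potential dye signal; 0% = forskolin plus galanin with DMSO and 100% = forskolin alone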
Target sequence (O60755 1-299 limits assumed): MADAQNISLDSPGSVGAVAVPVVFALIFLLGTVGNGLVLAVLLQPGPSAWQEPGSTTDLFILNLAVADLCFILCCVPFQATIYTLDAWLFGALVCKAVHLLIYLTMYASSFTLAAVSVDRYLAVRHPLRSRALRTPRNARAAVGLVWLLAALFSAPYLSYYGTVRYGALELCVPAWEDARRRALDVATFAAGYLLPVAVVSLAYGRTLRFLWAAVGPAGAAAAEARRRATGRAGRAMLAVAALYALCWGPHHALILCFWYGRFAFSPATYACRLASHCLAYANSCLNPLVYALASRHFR
TAG conf: triacylglycerol accumulation inhibition, confirmation | shares compounds with TAG inh | H9c2 lipid accumulation, Nile Red fluorescence; cells loaded with 200 µM oleic acid | inhibition, % at 12.5 µM | hit rate 71% among 990 | AID 651629;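 active = mean inhibition across replicates of 40% or more; inactive = mean inhibition below 40%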;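 also: plate controls were DMSO only wells for no effect and Triacsin C treated wells for full effect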
Numbers without * were called inactive; · = no result shown. Only some compounds are listed: those with a hit (about 2.9% of all), similar ones and a draw of the others.

SMILES	Efflux pump inh	MC4R ag barr	TAG inh	Calb FLC	MC4R antagonist	GalR3 antagonist	TAG conf
O=c1[nH]c(SCc2ccc(Cl)cc2)nc2ccsc12	0	·	·	35	·	-2	·
COc1ccccc1Sc1nc(-c2ccccn2)ncc1OC	0	3	-21	3	4	-1	·
C[C@H]1CN([C@@H](C)CO)C(=O)c2cc(C#CC3(O)CCCC3)cnc2O[C@H]1CN(C)C(=O)C1CC1	·	0	5	·	10	-2	·
COc1ccc(C2CCCCCN2C(=O)C2CCN(S(=O)(=O)c3ccc(C)cc3)CC2)cc1 (stereo not given)	·	1	-13	·	-1	-5	·
O=C(Nc1ccc2ccccc2c1)[C@@H]1C[C@H]1[C@@H](NP(=O)(c1ccccc1)c1ccccc1)c1ccccc1	0	-2	52*	·	12	-6	34
COc1cc(C2C(C#N)=C(N)Oc3cc4c(cc32)OCO4)cc(OC)c1OC (stereo not given)	0	-1	51*	3	-25	0	71*
Cc1ccc(S(=O)(=O)NC(=O)ON=Cc2ccc3c(c2)OCO3)cc1	·	·	·	·	·	1	·
CC(=O)Nc1cc(-c2cccc(C(=O)N(C)C)c2)cn2c(-c3cccc(C(F)(F)F)c3)cnc12	·	7	15	·	12	1	·
CC(=O)Oc1ccc2c(=O)c(-c3ccccc3)coc2c1	0	0	11	5	-9	0	·
O=[N+]([O-])c1cccc(SSc2cccc([N+](=O)[O-])c2)c1	·	-3	-9	·	-13	-6	·
Cc1ncc(C[n+]2csc(CCOC(=O)CC34CC5CC(CC(C5)C3)C4)c2C)c(N)n1	0	1	·	-7	17	-8	·
CCO[C@@H]1OC(C(=O)NCc2nc3ccccc3[nH]2)=C[C@H](c2cn(C(C)=O)c3ccccc23)[C@H]1CCCO	0	0	53*	8	20	-4	28
CCCCN1C=C(C(=O)OC)C(c2ccccc2C(F)(F)F)C(C(=O)OC)=C1	0	1	54*	12	10	-5	31
COC(=O)C1=C(C)N(Cc2ccccc2)C(=NCC(C)C)N[C@H]1c1cccc(F)c1	0	0	92*	·	2	-8	73*
N#CC1C=Cc2c(ccc3ccccc23)N1C(=O)c1ccccc1 (stereo not given)	·	1	60*	·	-18	8	56*
Cc1cc(Oc2cccnc2)ccc1NC(=O)Cc1c[nH]c2ccccc12	·	·	·	·	·	2	·
COC(=O)C1=C(C)N(C)C(=NCc2ccc(OC)cc2)NC1c1ccc(C(F)(F)F)cc1 (stereo not given)	·	·	·	·	·	-8	·
COC(=O)[C@]12C[C@H](CC(=O)N3CCCC3)C(=O)N(Cc3ccc4c(c3)OCO4)C1=C[C@H](COCc1ccccc1)O[C@@H]2C	·	·	·	·	·	-4	·
COc1ccc(OCC(=O)Nc2nc3ccccc3[nH]2)cc1	0	-2	-18	-2	0	-4	·
Cc1ccc(/C=N/NC(=O)c2c(C)nc3ccc(Br)cn23)cc1	0	-2	56*	-1	-15	-12	58*
CCC(=O)NCc1csc(-c2cccs2)n1	0	-1	10	18	1	4	·
O=C1C=CC(O)C2(CO)OC12 (stereo not given)	·	-1	81*	·	10	-4	86*
CCOc1ccc(/C=C/C(=O)NCc2ccccc2)cc1	-3	-1	-2	-29	11	-5	·
COc1ccc([C@H]2CC(=O)C=C(c3ccc(OC)cc3OC)C2)cc1	0	0	52*	·	-16	-5	81*
C/C(=N\Nc1cc(N2CCOCC2)nc(C)n1)c1ccc(F)cc1	0	-1	52*	5	2	-2	38
SMILES	Efflux pump inh	MC4R ag barr	TAG inh	Calb FLC	MC4R antagonist	GalR3 antagonist	TAG conf
CC(C)N1C(=O)c2ccccc2NC(=O)C1C(=O)NCc1ccccc1 (stereo not given)	·	·	·	·	·	-3	·
CC(=O)Nc1ccc(-c2cn3ccsc3n2)cc1	0	0	-11	31	7	1	·
Cc1cc(C)c2nc(N3CCC(C(=O)NCCCN4CCCCC4)CC3)sc2c1	0	-1	60*	42	-2	-7	33
CC(C)c1cccc(C(C)C)c1OC(=O)[C@H]1OC(c2ccc(Br)cc2)=C[C@@H]1c1ccc(Br)cc1	0.8*	4	59*	·	8	-5	23
Cc1ccc(NC(=O)C2CC(=O)N(c3ccccc3Cl)C2)cc1S(=O)(=O)N1CCOCC1 (stereo not given)	·	1	1	·	2	-6	·
COc1cc(/C=C/CN2CCC(C(=O)NC(c3ccc(F)cc3)c3ccc4ccccc4n3)CC2)ccc1OC(C)=O (stereo not given)	·	1	54*	·	-7	-9	54*
C=CCC[C@@H](Cc1ccc(F)cc1)C(=O)OC[C@@H](Cc1c[nH]c2ccccc12)NC(=O)[C@@H](CC=C)CC(=O)N(CCO)Cc1ccccc1	1	1	60*	·	20	-5	60*
COc1ccc(C(CCN2CCOCC2)c2c(O)cc(OC)cc2OC)cc1 (stereo not given)	0	0	9	-12	0	-7	·
CCOc1ccccc1N1CCN(S(=O)(=O)c2ccc3c4c(cccc24)C(=O)N3)CC1	0	1	52*	1	4	-7	4
O=c1cc(-c2ccccc2)nc2c(Cl)cc(Cl)cn12	·	-1	6	·	-4	-5	·
Cc1cc(N2CCN(Cc3cn(C)nc3-c3ccccc3F)CC2)cc(C)n1	0	0	74*	-6	3	-1	84*
CCCCn1nnnc1C(c1ccccc1)N1CCN(c2cccc(C(F)(F)F)n2)CC1 (stereo not given)	·	·	·	·	·	-7	·
COC(=O)[C@@]1(Cc2ccc(OC)cc2)[C@@H]2C(=CC(=O)[C@H]2CC(=O)C(=O)N2CCCC2)CN1C(=O)c1ccccc1	0	0	53*	·	2	·	55*
